# The list is not random: actives were taken first. Their share in the collection is about 1.8%.
# NPY1 pot ag: NPY-Y1 receptor potentiators or agonists, primary screen, cell-based. Neuropeptide Y receptor type 1 (Homo sapiens), P25929. NPY-Y1 expressing cells, potentiator/agonist activation. activation, % at 3.6 µM. actives 0.37% (n = 220,000). AID 1304, 2008; in the data active means activation above about 33%, passing the limit was not always enough;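 further: cells stimulated with NPY at EC10 then isoproterenol at EC100; 0% = low agonist plus stimulus and 100% = saturating agonist plus stimulus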
# Target sequence (P25929 whole entry, looked up): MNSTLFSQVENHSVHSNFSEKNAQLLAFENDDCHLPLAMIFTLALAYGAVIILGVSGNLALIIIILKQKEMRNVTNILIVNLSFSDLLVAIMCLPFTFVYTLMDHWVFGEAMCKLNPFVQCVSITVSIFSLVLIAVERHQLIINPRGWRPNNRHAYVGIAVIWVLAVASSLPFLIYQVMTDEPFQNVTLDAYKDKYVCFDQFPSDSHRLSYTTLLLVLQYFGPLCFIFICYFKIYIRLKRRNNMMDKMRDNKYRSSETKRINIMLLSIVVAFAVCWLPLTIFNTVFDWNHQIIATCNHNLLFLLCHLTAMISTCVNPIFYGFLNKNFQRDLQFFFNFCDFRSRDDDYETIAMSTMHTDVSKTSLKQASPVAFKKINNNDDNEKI
# NPY2 pot ag: NPY-Y2 potentiators or agonists, primary screen, cell-based; Neuropeptide Y receptor type 2 (Homo sapiens), P49146; cells expressing NPY-Y2, potentiator/agonist read-out; activation, % at 3.6 µM; actives 0.45% (n = 220,000); in the data active means activation above about 27%;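 further: cells stimulated with NPY near EC25 plus isoproterenol at EC100; 0% = vehicle plus submaximal agonist and 100% = vehicle plus saturating agonist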
# Target sequence (P49146 whole entry, looked up): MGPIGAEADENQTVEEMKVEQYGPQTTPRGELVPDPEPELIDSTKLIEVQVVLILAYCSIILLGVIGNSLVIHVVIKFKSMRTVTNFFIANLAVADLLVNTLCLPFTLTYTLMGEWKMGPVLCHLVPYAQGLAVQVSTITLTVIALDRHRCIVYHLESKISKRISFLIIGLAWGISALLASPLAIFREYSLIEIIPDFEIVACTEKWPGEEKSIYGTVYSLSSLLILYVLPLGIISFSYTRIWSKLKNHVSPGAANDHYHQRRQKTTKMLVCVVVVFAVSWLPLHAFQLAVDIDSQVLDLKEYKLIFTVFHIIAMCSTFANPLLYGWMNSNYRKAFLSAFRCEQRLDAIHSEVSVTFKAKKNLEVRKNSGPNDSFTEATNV
# NPY Y1 blocker: NPY-Y1 receptor antagonists, primary screen, cell-based; Neuropeptide Y receptor type 1 (Homo sapiens), P25929; HEK293-CNG Y1 cells, membrane potential fluorescence; NPY at EC95, then isoproterenol; actives 1% (n = 200,000); inhibition, % at 3.6 µM; AID 1040, 2008;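 active means inhibition above the campaign mean inhibition of all tested compounds plus 3 SD, cut at about 20% in these data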;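 further: 0% = DMSO wells given NPY plus isoproterenol and 100% = isoproterenol alone without NPY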
#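 Material: HEK293 cells with Y1 receptor plus CNG channel; times: compound incubation 1 h at room temperature, readout 45 min post-stimulation; signal: fluorescence, membrane potential probe; read-out basis: fluorescence ratio normalized to % inhibition between controls; benchmarks: full-block control isoproterenol-only wells, zero-block control NPY plus isoproterenol wells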
# NPY Y2 blocker: NPY-Y2 receptor antagonists, primary screen, cell-based. AID 793, 2007. NPY-Y2 expressing cells, antagonist mode. actives 0.99% (n = 140,000). inhibition, % at 2.7 µM; in the data active means inhibition above about 17%;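 further: 0% = vehicle with agonist challenge and 100% = reference antagonist with challenge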
# NPY-Y2 confirm: NPY-Y2 potentiators or agonists, confirmation, cell-based; shares compounds with NPY2 pot ag; cell-based NPY-Y2 potentiator/agonist assay; activation, % at 3.6 µM; actives 20% (n = 450); AID 1539, 2009; in the data active means activation above about 33%
# NPY-Y1 potentiator: NPY-Y1 potentiators or agonists, counter-screen for NPY-Y2 potentiator project, cell-based, fluorescence; shares compounds with NPY2 pot ag; Y1 HEK293-CNG cells, membrane potential fluorescence; actives 20% (n = 450); activation, % at 3.6 µM; in the data active means activation above about 45%;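 further: cells stimulated with submaximal NPY then isoproterenol with phosphodiesterase inhibitor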
# NPY-Y1 ag 2: NPY-Y1 direct agonists, selectivity assay for NPY-Y2 potentiator project, cell-based, fluorescence; shares compounds with NPY2 pot ag; HEK293 Y1-CNGC, membrane potential fluorescence, agonism; activation, % at 3.6 µM; actives 37% (n = 450);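 active means activation above the mean of DMSO-only control wells plus 3 SD, cut at about 18% in these data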;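 further: cells stimulated with 1 µM isoproterenol plus the PDE inhibitor Ro 20-1724; 0% = isoproterenol with DMSO and no NPY and 100% = 40 nM NPY; Y1 agonists lower the membrane potential dye signal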
# CNGC inh: CNGC cAMP sensor activity inhibitors, counter-screen for NPY-Y2 potentiator project, cell-based, HEK293-CNG parental, membrane potential fluorescence; shares compounds with NPY2 pot ag; actives 32% (n = 450); isoproterenol cAMP; AID 1703, 2009; inhibition, % at 3.6 µM;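 active means inhibition above the control-well mean plus 3 SD of those wells, cut at about 22% in these data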;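 further: 0% = DMSO with isoproterenol and 100% = DMSO without isoproterenol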
# Y2 agonist ctr: NPY-Y2 direct agonists, counter-screen for NPY-Y2 potentiator project, cell-based, fluorescence; shares compounds with NPY2 pot ag; HEK293 Y2/CNGC cells, membrane potential fluorescence, agonist mode; activation, % at 3.6 µM; actives 56% (n = 450);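 active means activation above the mean of solvent-only control wells plus 3 SD, cut at about 10% in these data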;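 further: cells stimulated by isoproterenol with no NPY added so direct agonism is tested; 0% = DMSO with isoproterenol alone and 100% = NPY at EC100 plus isoproterenol; agonism lowers probe fluorescence through less cAMP and CNG channel opening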
# * = called active by the depositor; / = no result shown.
SMILES,NPY1 pot ag,NPY2 pot ag,NPY Y1 blocker,NPY Y2 blocker,NPY-Y2 confirm,NPY-Y1 potentiator,NPY-Y1 ag 2,CNGC inh,Y2 agonist ctr
Cc1cc(C)n(-c2ncc3c(n2)N(CCO)CCOC3=O)n1,27.4,73.5*,/,/,-3.0,3.8,1.1,0.1,1.2
O=C1/C(=C/c2ccc(O)c(O)c2)SC(=S)N1Nc1ccccc1,30.5,39.3*,-9.1,/,34.3*,41.0,24.6*,17.7,28.3*
CCCOc1ccc(/C=N/NC(=O)c2ccc(Cn3cc([N+](=O)[O-])cn3)o2)cc1,-31.3,40.7*,-1.9,-3.1,0.3,1.9,-11.9,4.8,-0.8
O=C(/C(N=Nc1cccc([N+](=O)[O-])c1)=C(/O)c1ccc(Br)cc1)C(F)(F)F,28.2,41.0*,/,/,31.1,10.6,15.5,14.7,19.6*
CCN(Cc1ccccc1)C(c1ccncc1)c1nnnn1C(C)(C)C (stereo not given),2.9,15.0,5.5,4.5,/,/,/,/,/
O=C(O)COCC(=O)NCc1csc2ccccc12,-6.9,-5.6,/,/,/,/,/,/,/
O=[N+]([O-])c1cc(C(F)(F)F)cc([N+](=O)[O-])c1NCCNC(=S)Nc1ccc(Cl)c(Cl)c1,1.9,102.1*,/,/,33.6*,23.6,17.6*,19.7,46.6*
CCCOP(=O)(OCCC)C(Nc1ccc(C(C)C)cc1)c1ccc([N+](=O)[O-])cc1 (stereo not given),28.0,35.2*,9.1,12.6,12.0,24.3,16.5,5.6,7.9
COc1ccc2c(c1)-c1c(ssc1=S)C(C)(C)N2C(=O)CSC1=NCCS1,50.8,43.0*,-8.7,-8.0,25.5,28.1,23.5*,23.5*,19.9*
O=C(c1ccccc1)c1ccc(OCC(O)CN2CCN(Cc3ccccc3)CC2)cc1 (stereo not given),-48.9,-6.5,2.7,3.6,/,/,/,/,/
Cc1ccc(NC(=O)COC(=O)CNC(=O)c2ccc(Br)cc2)c(C)c1,0.5,-0.9,9.0,4.3,/,/,/,/,/
Cn1c2ccccc2c2cc(/C=C(\NC(=O)c3ccccc3)C(=O)O)ccc21,-5.2,-6.7,/,/,/,/,/,/,/
COC(=O)CNC(c1ccccc1)c1cc(Br)ccc1NS(=O)(=O)c1ccc(C)cc1 (stereo not given),6.5,16.6,10.5,3.9,/,/,/,/,/
O=C(CN1CCCCC1)Nc1ccccc1-c1ccccc1,-8.1,-4.1,6.5,6.3,/,/,/,/,/
COCC1CCN(Cc2nc(-c3ccc(OC)cc3)no2)CC1,-5.3,-1.4,2.1,/,/,/,/,/,/
CCOc1ccccc1NC(=O)C1C2CCC3C(CCC21)C3(Cl)Cl (stereo not given),-18.1,-12.6,9.7,/,/,/,/,/,/
COc1ccc(C(=O)O/N=C(\N)Cc2ccc([N+](=O)[O-])cc2)c(OC)c1,8.1,10.9,/,/,/,/,/,/,/
O=C(N/N=C/c1ccc(OC(F)F)cc1)c1cccc(S(=O)(=O)N2CCOCC2)c1,9.6,57.2*,-0.3,/,1.2,-2.7,2.8,2.7,10.0*
COc1ccc(NC(=S)N/N=C/c2cccn2Cc2ccc(F)cc2)cc1,20.0,41.5*,1.6,/,16.9,6.5,-1.8,2.0,5.1
CC(C(Sc1ccccc1N)c1ccccc1)[N+](=O)[O-] (stereo not given),2.2,-12.7,/,/,/,/,/,/,/
CN(CCO)c1nc(N)c2c(N)nc3c(c2c1C#N)CC(=O)N3Cc1cccs1,27.9,40.2*,-1.4,/,-1.1,-3.9,-14.2,-10.2,-10.2
CN(C)/C=C(\C=O)c1ccc(Cl)cc1Cl,0.8,6.8,-1.5,/,/,/,/,/,/
c1csc(-c2nc3c4ccccc4c4ccccc4c3[nH]2)c1,18.1,11.1,-2.0,-2.9,/,/,/,/,/
O=[N+]([O-])c1ccc(Nc2c3ccccc3nc3ccccc23)cc1,25.5,30.6*,-4.5,/,46.6*,53.9*,35.7*,41.0*,44.6*
Nc1nc(Nc2ccc(Cl)cc2)nc2ccccc12,36.5,51.1*,-5.9,-1.0,55.5*,65.0*,41.3*,50.4*,42.4*
SMILES,NPY1 pot ag,NPY2 pot ag,NPY Y1 blocker,NPY Y2 blocker,NPY-Y2 confirm,NPY-Y1 potentiator,NPY-Y1 ag 2,CNGC inh,Y2 agonist ctr
COc1ccc(NS(=O)(=O)c2ccc(NC(=O)c3ccc(CN4CCOCC4)cc3)cc2)cc1,-3.6,24.1*,6.3,/,-7.7,-49.9,-31.1,-7.7,-5.3
CNC(=O)CCc1[nH]c2ccccc2c1Sc1ccccc1,5.6,26.0*,2.0,-1.1,12.1,21.4,13.6,14.4,22.5*
CCCc1cnc(NCCNCC(O)COc2ccc(Cl)c(Cl)c2)nc1 (stereo not given),14.7,8.6,/,/,/,/,/,/,/
CCOc1c(OC(C)=O)ccc(/C=C/c2ccc3cccc(OC(C)=O)c3n2)c1[N+](=O)[O-],22.1,24.1,-11.7,-0.4,/,/,/,/,/
O=C(NC(NC(=S)Nc1cccc(Cl)c1)C(Cl)(Cl)Cl)OCc1ccccc1 (stereo not given),15.2,33.2*,-6.9,-1.3,19.6,34.9,30.2*,27.8*,34.3*
CC1CCC2(CC1)NC(=O)N(Cc1cccc(C(F)(F)F)c1)C2=O (stereo not given),23.8,2.2,0.8,/,/,/,/,/,/
CCOc1ccc(-c2nc(C#N)c(NCc3ccc4c(c3)OCO4)o2)cc1,-8.3,-6.0,5.2,9.0,/,/,/,/,/
Cc1ccc(NS(=O)(=O)c2ccc(C(=O)N3CCN(c4ncccn4)CC3)cc2)cc1,8.2,34.8*,-0.7,/,-4.7,-18.7,-19.8,-9.7,-12.6
CCN1/C(=C/c2ccc3cc(C)ccc3[n+]2CC)Sc2ccccc21,-95.1,4.1,18.1,9.4,/,/,/,/,/
N=C1CCC(=N)c2c1c(O)c1ccccc1c2O,32.5,40.7*,/,/,21.1,23.5,23.2*,21.2,18.2*
O=Nc1c(O)n(Cc2c(Cl)cccc2Cl)c2ccccc12,24.4,34.1*,-4.1,6.2,7.8,1.8,13.8,-15.8,5.1
N#C/C(=C\c1ccncc1)c1nc2ccccc2o1,7.6,-30.7,/,/,/,/,/,/,/
COc1ccc(NC(=O)O/N=C/c2ccncc2)cc1,12.7,20.9,-2.8,/,/,/,/,/,/
